One block for each compound: values may come before it.
What was measured:
[1] = target: T1, Acyl-CoA:cholesterol acyltransferase (Oryctolagus cuniculus, UniProt Q95214); test: Tested for in vitro inhibition against Acyl coenzyme A:cholesterol acyltransferase of intestinal microsomes in cholesterol-fed rabbits; parameters: species or system Microsome
T1 sequence (Q95214 whole entry): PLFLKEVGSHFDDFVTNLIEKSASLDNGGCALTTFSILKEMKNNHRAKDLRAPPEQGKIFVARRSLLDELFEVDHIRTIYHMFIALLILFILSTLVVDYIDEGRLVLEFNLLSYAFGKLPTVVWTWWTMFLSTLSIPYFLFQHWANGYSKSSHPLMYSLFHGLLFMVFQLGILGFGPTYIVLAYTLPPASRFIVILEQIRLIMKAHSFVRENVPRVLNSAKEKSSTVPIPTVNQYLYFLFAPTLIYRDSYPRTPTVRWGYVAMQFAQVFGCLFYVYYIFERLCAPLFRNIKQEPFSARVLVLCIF
Outline: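 Microsomes were prepared from intestine of cholesterol-fed rabbits. ACAT activity was measured using [1-14C]oleoyl-CoA as substrate. Each determination was run in triplicate.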

Rattus norvegicus [2] = species: Rattus norvegicus; test: Percent change in total cholesterol in peanut oil (5.5%)-, cholic acid (0.3%)-, Cholesterol (1.5%)-fed rats after a single dose.; assay type: functional
Outline: (§1)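 Male Sprague-Dawley rats (200-225 g), n=5-7/group, given a single oral dose at 4 p.m. as a suspension in 1.5% CMC/0.2% Tween-20 in water (50 mg/kg); controls received vehicle alone. The rats then had free access to chow with peanut oil, cholesterol and cholic acid. At 8 a.m. next day they were bled by cardiac puncture under ether, and serum total cholesterol was measured as % change versus controls (unpaired two-tailed t-test).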

Rattus norvegicus [3] = species: Rattus norvegicus; test: Percent change in total cholesterol in peanut oil (5.5%) - cholic acid (0.3%) - Cholesterol (1.5%) fed rats after a single dose; assay type: functional; outline: as §1
[4] = Compound was evaluated for the distribution coefficient at pH 7.4; assay type: physicochemical; settings: octanol/water, read-out: logD
Rattus norvegicus [5] = test: Compound was evaluated in experiment 1 for Total cholesterol at 1.0 (mg/kg) dose; assay type: functional; parameters: unit not given beside the values
Outline: (§2)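 Chronic model in male Sprague-Dawley rats (200-225 g). Rats were fed chow with peanut oil 5.5%, cholesterol 1.5% and cholic acid ad libitum for 2 weeks. Test article was given by gavage once daily (morning) in the second week, as a CMC/Tween aqueous suspension. Blood was taken by cardiac puncture under ether 24 h after the last dose. Plasma total, HDL and nonHDL cholesterol were measured with an Abbott VP analyzer using dextran sulfate precipitation, reported as mg/dL and % change from control. Controls were cholesterol-fed rats and rats switched to chow in week 2.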

Rattus norvegicus [6] = test: Compound was evaluated in experiment 1 for change in non High density lipoprotein at the doses at 3.0 (mg/kg) dose; assay type: functional; outline: as §2
Rattus norvegicus [7] = test: Compound was evaluated in experiment 1 for non High density lipoproteins at 0.3 (mg/kg) dose; assay type: functional; outline: as §2
Rattus norvegicus [8] = test: Compound was evaluated in experiment 1 for Change in total cholesterol at 0.3 (mg/kg) dose; assay type: functional; outline: as §2
Rattus norvegicus [9] = test: Compound was evaluated in experiment 1 for High density lipoproteins at 0.3 (mg/kg) dose; assay type: functional; outline: as §2
Rattus norvegicus [10] = test: Compound was evaluated in experiment 1 for non High density lipoproteins at 3.0(mg/kg) dose; assay type: functional; outline: as §2
Rattus norvegicus [11] = test: Compound was evaluated in experiment 1 for non High density lipoproteins at 1.0 (mg/kg) dose; assay type: functional; outline: as §2
Rattus norvegicus [12] = test: Compound was evaluated in experiment 1 for High density lipoproteins at 3.0 (mg/kg) dose; assay type: functional; outline: as §2
Rattus norvegicus [13] = test: Compound was evaluated in experiment 1 for Total cholesterol at 3.0 (mg/kg) dose; assay type: functional; parameters: unit not given beside the values; outline: as §2
Rattus norvegicus [14] = test: Compound was evaluated in experiment 1 for Total cholesterol at 0.3 (mg/kg) dose; assay type: functional; parameters: unit not given beside the values; outline: as §2
Rattus norvegicus [15] = test: Compound was evaluated in experiment 1 for High density lipoproteins at 1.0 (mg/kg) dose; assay type: functional; outline: as §2
Rattus norvegicus [16] = test: Compound was evaluated in experiment 1 for Change in High density lipoproteins at 1.0 (mg/kg) dose; assay type: functional; outline: as §2
Rattus norvegicus [17] = test: Compound was evaluated in experiment 1 for High density lipoproteins at 10 (mg/kg) dose; assay type: functional; outline: as §2
Rattus norvegicus [18] = test: Compound was evaluated in experiment 1 for Change in High density lipoproteins at 10 (mg/kg) dose; assay type: functional; outline: as §2
Rattus norvegicus [19] = test: Compound was evaluated in experiment 1 for Change in total cholesterol at 10 (mg/kg) dose; assay type: functional; outline: as §2
Rattus norvegicus [20] = test: Compound was evaluated in experiment 1 for Change in High density lipoproteins at 0.3 (mg/kg) dose; assay type: functional; outline: as §2
Rattus norvegicus [21] = test: Compound was evaluated in experiment 1 for change in non High density lipoprotein at the doses at 1.0 (mg/kg) dose; assay type: functional; outline: as §2
Rattus norvegicus [22] = test: Compound was evaluated in experiment 1 for Change in total cholesterol at 1.0 (mg/kg) dose; assay type: functional; outline: as §2
Rattus norvegicus [23] = test: Compound was evaluated in experiment 1 for Change in High density lipoproteins at 3.0 (mg/kg) dose; assay type: functional; outline: as §2
Rattus norvegicus [24] = test: Compound was evaluated in experiment 1 for Total cholesterol at 10 (mg/kg) dose; assay type: functional; parameters: unit not given beside the values; outline: as §2
Rattus norvegicus [25] = test: Compound was evaluated in experiment 1 for Change in total cholesterol at 3.0 (mg/kg) dose; assay type: functional; outline: as §2
Rattus norvegicus [26] = test: Compound was evaluated in experiment 1 for change in non High density lipoprotein at the doses at 10 (mg/kg) dose; assay type: functional; outline: as §2
Rattus norvegicus [27] = test: Compound was evaluated in experiment 1 for change in non High density lipoprotein at the doses at 0.3 (mg/kg) dose; assay type: functional; outline: as §2
Rattus norvegicus [28] = test: Compound was evaluated in experiment 1 for non High density lipoproteins at 10 (mg/kg) dose; assay type: functional; outline: as §2
Rattus norvegicus [29] = test: Compound was evaluated for the percentage change in total cholesterol in peanut oil (5.5%)-cholic acid (0.3%)-cholesterol (1.5%)-fed rats at 30 mg/kg; assay type: functional

SMILES: COC(=O)c1cccc(C2(CNC(=O)Nc3c(C(C)C)cccc3C(C)C)CCCC2)c1
IC50 [1]: 0.034 µM
Delta TC (Rattus norvegicus [2]): -51%

SMILES: Cc1cc(C)c(C2(CNC(=O)Nc3c(C(C)C)cccc3C(C)C)CCCC2)c(C)c1
IC50 [1]: 0.056 µM
Delta TC (Rattus norvegicus [3]): -24%

SMILES: CC(C)c1cccc(C(C)C)c1NC(=O)NCC1(c2cc(C(F)(F)F)cc(C(F)(F)F)c2)CCCC1
IC50 [1]: 0.057 µM
Delta TC (Rattus norvegicus [3]): -32%

SMILES: CC(C)c1ccc(C2(CNC(=O)Nc3c(C(C)C)cccc3C(C)C)CCCC2)cc1
IC50 [1]: 0.048 µM
Delta TC (Rattus norvegicus [3]): -63%

SMILES: COc1ccccc1C1(CNC(=O)Nc2c(C(C)C)cccc2C(C)C)CCCC1
IC50 [1]: 0.023 µM
Delta TC (Rattus norvegicus [2]): -53%

SMILES: CC(C)c1cccc(C(C)C)c1NC(=O)NCC1(c2ccc(C(C)(C)C)cc2)CCCC1
IC50 [1]: 0.063 µM
Delta TC (Rattus norvegicus [3]): -48%

SMILES: Cc1cccc(C2(CNC(=O)Nc3c(C(C)C)cccc3C(C)C)CCCC2)c1
IC50 [1]: 0.015 µM
Delta TC (Rattus norvegicus [3]): -52%

SMILES: Cc1ccccc1C1(CNC(=O)Nc2c(C(C)C)cccc2C(C)C)CCCC1
IC50 [1]: 0.017 µM
Delta TC (Rattus norvegicus [3]): -73%

SMILES: CC(C)c1cccc(C(C)C)c1NC(=O)NCC1(c2ccccc2C(F)(F)F)CCCC1
IC50 [1]: 0.018 µM
Delta TC (Rattus norvegicus [3]): -50%

SMILES: CC(C)c1cccc(C(C)C)c1NC(=O)NCC1(c2cccc(CN(CCO)CCO)c2)CCCC1
logD [4]: 3.55
Delta TC (Rattus norvegicus [2]): -33%
Delta TC (Rattus norvegicus [29]): -63%

SMILES: CC(C)c1cccc(C(C)C)c1NC(=O)NCC1(c2cccc(C(F)(F)F)c2)CCCC1
IC50 [1]: 0.027 µM
Delta TC (Rattus norvegicus [3]): -45%

SMILES: CC(C)c1cccc(C(C)C)c1NC(=O)NCC1(c2ccc(CO)cc2)CCCC1
Delta TC (Rattus norvegicus [2]): 19%

More lines, main results first:

IC50 [1]: 0.029 µM
SMILES: CC(C)c1cccc(C(C)C)c1NC(=O)NCC1(c2ccc(Br)cc2)CCCC1
Delta TC (Rattus norvegicus [3]): -59%

IC50 [1]: 0.05 µM
SMILES: Cc1ccc(C2(CNC(=O)Nc3c(C(C)C)cccc3C(C)C)CCCC2)c(C)c1
Delta TC (Rattus norvegicus [3]): -50%

IC50 [1]: 0.025 µM
SMILES: CC(C)c1cccc(C(C)C)c1NC(=O)NCC1(c2ccc(NCCO)cc2)CCCC1
Delta TC (Rattus norvegicus [2]): -63%

IC50 [1]: 0.62 µM
SMILES: CC(C)c1cccc(C(C)C)c1NC(=O)NCC1(c2cccc(C(=O)O)c2)CCCC1
Delta TC (Rattus norvegicus [2]): -40%

IC50 [1]: 0.44 µM
logD [4]: 3.64
SMILES: CC(C)c1cccc(C(C)C)c1NC(=O)NCC1(c2cccc(CN)c2)CCCC1
Delta TC (Rattus norvegicus [2]): -49%

logD [4]: 4.37
SMILES: CC(C)c1cccc(C(C)C)c1NC(=O)NCC1(c2cccc(CN3CCOCC3)c2)CCCC1
TC (Rattus norvegicus [5]): 273
Change non HDL-C (Rattus norvegicus [6]): -33%
Non-HDL-C (Rattus norvegicus [7]): 224
Change TC (Rattus norvegicus [8]): -24%
HDL-C (Rattus norvegicus [9]): 14
Non-HDL-C (Rattus norvegicus [10]): 202
Non-HDL-C (Rattus norvegicus [11]): 260
HDL-C (Rattus norvegicus [12]): 16
TC (Rattus norvegicus [13]): 218
TC (Rattus norvegicus [14]): 237
HDL-C (Rattus norvegicus [15]): 13
Change HDL -C (Rattus norvegicus [16]): 10%
HDL-C (Rattus norvegicus [17]): 30
Change HDL -C (Rattus norvegicus [18]): 162%
Change TC (Rattus norvegicus [19]): -63%
Change HDL -C (Rattus norvegicus [20]): 16%
Change non HDL-C (Rattus norvegicus [21]): -14%
Delta TC (Rattus norvegicus [2]): -47%
Change TC (Rattus norvegicus [22]): -13%
Change HDL -C (Rattus norvegicus [23]): 40%
TC (Rattus norvegicus [24]): 118
Change TC (Rattus norvegicus [25]): -31%
Change non HDL-C (Rattus norvegicus [26]): -71%
Change non HDL-C (Rattus norvegicus [27]): -26%
Non-HDL-C (Rattus norvegicus [28]): 84
Delta TC (Rattus norvegicus [29]): -70%

IC50 [1]: 0.14 µM
SMILES: CC(C)c1cccc(C(C)C)c1NC(=O)NCC1(c2ccccc2N)CCCC1
Delta TC (Rattus norvegicus [2]): -58%

IC50 [1]: 0.039 µM
SMILES: Cc1ccc(C)c(C2(CNC(=O)Nc3c(C(C)C)cccc3C(C)C)CCCC2)c1
Delta TC (Rattus norvegicus [3]): -48%

IC50 [1]: 0.051 µM
SMILES: CC(C)c1cccc(C(C)C)c1NC(=O)NCC1(c2cccc([N+](=O)[O-])c2)CCCC1
Delta TC (Rattus norvegicus [2]): -51%

IC50 [1]: 0.013 µM
SMILES: COc1cccc(C2(CNC(=O)Nc3c(C(C)C)cccc3C(C)C)CCCC2)c1
Delta TC (Rattus norvegicus [2]): -42%

Source: ChEMBL document CHEMBL1127826, “Inhibitors of acyl-CoA:cholesterol acyltransferase (ACAT). 7. Development of a series of substituted N-phenyl-N'-[(1-phenylcyclopentyl)methyl]ureas with enhanced hypocholesterolemic activity” (J Med Chem, 1994)
